Assay outcomes: PubChem BioAssay, several laboratories
Shown are actives, neighbours in structure and some others; about 3.7% of the full set was active somewhere.
UPR XBP1 act: activators of adaptive arm of unfolded protein response (XBP1) | 330,000 compounds, 0.33% hits | CHO-XBP1 luciferase reporter, IRE1-XBP1 UPR activation, luminescence; percent of tunicamycin response, DMSO as zero | activation, % at 20 µM;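 active = versus positive control, 20 µM dose yields 30% or more activation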;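 note: 100% = tunicamycin at 10 µg/mL and 0% = DMSO only wells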
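Material: CHO-XBP1 cells stably carrying IRE1-XBP1-driven luciferase reporter | Medium: F12 with 10% serum | Compound dosing: 20 µM single concentration, DMSO 1% | Incubation: Overnight seeding at 37 °C, 6 h compound treatment at 37 °C | Detection: Steady-Glo luminescence read | Read-out basis: % activation of reporter signal versus tunicamycin and DMSO controls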
B2AR ag: human beta-2 adrenergic receptor agonism by FAP; response, % (no concentration beside the values); Am2.2-beta2AR cells, FAP receptor internalization, flow cytometry; 340,000 compounds, 0.43% hits; P07550;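 active = response above a set limit, near 3 SD of response in nonfluorescent compounds, cut at about 42% in these data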
UPR CHOP act: apoptotic UPR (CHOP) activation; CHO-CHOP luciferase reporter, luminescence; percent of tunicamycin response over DMSO baseline; activation, % at 10 µM; AID 449763; 330,000 compounds, 0.34% hits;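 active = at 10 µM dose, activation of 40% or more, normalized to positive control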;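 note: 100% = tunicamycin at 10 µg/mL and 0% = DMSO alone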
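Test system: CHO-CHOP cells, stable luciferase reporter of PERK-eIF2a-CHOP signalling | Quantity: 500 CHO-CHOP cells per well | Buffer or medium: F12 plus 10% serum | Compound dosing: 10 µM single point, 0.5% DMSO | Schedule: 6 h compound treatment, 37 °C | Signal: Luciferase luminescence | Control set: Tunicamycin high control, DMSO low control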
Mdm2 ligase inh: blocks human Mdm2 ubiquitin ligase activity | Q00987 | cell-based MDM2 ubiquitination luciferase reporter, 2 h; 0 = plate control, 100 = twice control, blank-subtracted | signal enhancement, % at 5 µM | 210,000 compounds, 0.11% hits | AID 1230;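 active = signal enhancement of 30% or more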;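 note: luminescence tracks abundance of the self-degrading MDM2-luciferase fusion protein; higher signal means inhibition of MDM2 E3 ligase activity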
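Test system: mammalian cells stably expressing self-ubiquitinating, self-degrading MDM2 E3–luciferase fusion; Amount: 2000 cells in each well; Medium: DMEM; Schedule: 4 h settle plus 2 h compound, 37 °C; Technique: SteadyLite luciferase luminescence after 15 min room-temperature reagent incubation; Benchmarks: plate control and blank wells.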
Mdm2 MdmX PPI: human Mdm2/MdmX binding inhibition. O15151+Q00987. SaOS-2 split-luciferase Mdm2/MdmX complementation, luminescence. inhibition, % at 8 µM. 330,000 compounds, 3% hits. AID 485346;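 active = inhibition of at least 50% at 8 µM in the primary screen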
Dynein transport: blocks dynein driven cargo transport along microtubules. 3617.4 mouse cells, GR-EGFP nuclear translocation imaging; test concentration mostly 20 µM; stimulated with dexamethasone, 1 µM; stronger effect = lower value. z-score, hits read low. 220,000 compounds, 0.47% hits. AID 1381;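 active = plate z-score of nuclear minus cytoplasmic receptor signal below a set negative limit, without overly bright fluorescence or cell loss, cut at about -3.5 in these data, passing the limit was not always enough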;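 note: z-score of nuclear minus cytoplasmic ring GR-EGFP intensity difference per well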
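Buffer or medium: tetracycline-free induction medium containing charcoal-stripped FBS / Reagent: dexamethasone agonist, 1.0 µM final, for 30 min / Technique: automated 10x imaging of fixed Hoechst-stained cells / Times: induction 48 h, compound 1 h, agonist 30 min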
Mdm2-MdmX conf: confirmation of human Mdm2/MdmX interaction inhibitors. shares compounds with Mdm2 MdmX PPI. Mdm2-MdmX binding, luminescent assay. 10,000 compounds, 55% hits. AID 489028. inhibition, % at 8 µM; in the data active = inhibition above about 40%
FLuc counter: inhibits full-length luciferase, flagging false Mdm2/MdmX hits; shares compounds with Mdm2 MdmX PPI; inhibition, % at 8 µM; SaOS-2 full-length luciferase counterscreen, luminescence; 6,200 compounds, 77% hits;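 active = mean inhibition at 8 µM reaching about 37%, which flags the compound as non-specific, limit read from the data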;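 note: p53-null SaOS-2 cells with luciferase driven by a doxycycline-inducible promoter; compound on cells about two nights before reading with doxycycline added after day one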
* marks the source's active call; other numbers are inactive results.

COc1ccc(-c2c(-c3ccc4c(c3)OCO4)noc2C)cn1 was read as UPR XBP1 act 5, B2AR ag -11, UPR CHOP act 2 and Mdm2 MdmX PPI 33.
For c1ccc(CN2CCC(Nc3nc(-c4cccs4)nc4ccccc34)CC2)cc1 the results were UPR XBP1 act 3, B2AR ag 13, UPR CHOP act 1, Mdm2 ligase inh -9, Mdm2 MdmX PPI 93*, Dynein transport 1.1, Mdm2-MdmX conf 34 and FLuc counter 74*.
`COc1ccc(/C=N/n2cnc3c([nH]c4ccccc43)c2=O)cc1CO` gave UPR XBP1 act 2, B2AR ag -11, UPR CHOP act 0, Mdm2 ligase inh 5, Mdm2 MdmX PPI 19 and Dynein transport -1.1.
`COc1cc(/C(C)=N/NC(=O)c2nnn(-c3nonc3N)c2-c2cccs2)ccc1O` gave UPR XBP1 act -5, B2AR ag 4, UPR CHOP act 1, Mdm2 MdmX PPI 69* and Mdm2-MdmX conf 6.
CSc1c(CC(=O)Nc2ccccc2)n(C)c2ccccc12 was read as UPR XBP1 act -5, B2AR ag -3, UPR CHOP act 1, Mdm2 MdmX PPI 50* and Mdm2-MdmX conf -35.
COc1ccc(C)cc1NS(=O)(=O)c1ccc(-c2cnc(C3CC3)o2)cc1 was read as UPR XBP1 act -4, B2AR ag 9, UPR CHOP act 6, Mdm2 MdmX PPI 83*, Mdm2-MdmX conf 52* and FLuc counter 111*.
For COc1cccc(CC(NC(C)=O)C(=O)NC2CCN(C(=O)c3ccc(Cl)cc3)CC2)c1OC (stereo unspecified) the results were UPR XBP1 act -4, B2AR ag -1, UPR CHOP act 1 and Mdm2 MdmX PPI 18.
`Cc1cc(OC(C)C(=O)NCc2ccccn2)c2c(C)c(C)c(=O)oc2c1` (stereo unspecified) gave UPR XBP1 act -5, B2AR ag 2, UPR CHOP act -2 and Mdm2 MdmX PPI 18.
CCCn1cnnc1CNC(=O)C1CCC(=O)N(CCc2cccc(F)c2)C1 (stereo unspecified) was read as UPR XBP1 act -2, B2AR ag 0, UPR CHOP act 1 and Mdm2 MdmX PPI 27.
O=C(N[C@@H](Cc1ccccc1)C(=O)OCc1ccccc1)c1nc[nH]c1C(=O)N1CCN(c2ccccc2)CC1 was read as UPR XBP1 act -3, B2AR ag 25, UPR CHOP act 0, Mdm2 ligase inh -8, Mdm2 MdmX PPI 65*, Dynein transport 1.8 and Mdm2-MdmX conf -15.
For O=C(c1ccccc1)N1CCN(Cc2c[nH]c3ccccc23)CC1 the results were UPR XBP1 act 1, B2AR ag 3, UPR CHOP act 1, Mdm2 ligase inh -6, Mdm2 MdmX PPI -14 and Dynein transport -0.35.
Cc1ccc2nc(-c3cccnc3)c(Nc3ccccc3C)n2c1 was read as UPR XBP1 act 1, B2AR ag -5, UPR CHOP act -1, Mdm2 ligase inh -3, Mdm2 MdmX PPI 20 and Dynein transport -0.45.
`Cc1cc(C)c2c(N)c(C(=O)Nc3ccc([N+](=O)[O-])cc3)sc2n1` gave UPR XBP1 act 2, B2AR ag 15, UPR CHOP act 9 and Mdm2 MdmX PPI -28.
`c1ccc2sc(Sc3ncnc4sccc34)nc2c1` gave UPR XBP1 act -3, B2AR ag -2, UPR CHOP act 12, Mdm2 ligase inh -8, Mdm2 MdmX PPI 44 and Dynein transport -1.8.
`CC(Oc1ccc(F)cc1)C(=O)Nc1ccc2ccccc2c1` (stereo unspecified) gave UPR XBP1 act -2, B2AR ag -1, UPR CHOP act 2, Mdm2 ligase inh 2, Mdm2 MdmX PPI 53*, Dynein transport 0.51 and Mdm2-MdmX conf 35.
